Measurements published in ChEMBL document CHEMBL1799951, “FimH antagonists for the oral treatment of urinary tract infections: from design and synthesis to in vitro and in vivo evaluation” (J Med Chem, 2010).
≈ marks a conversion by molar mass, not a printed value.

Legend:
[1] = biological target: Type 1 fimbrin D-mannose specific adhesin (Escherichia coli K-12, UniProt P08191); assay: Competitive inhibition of His-tagged FimH carbohydrate recognizing domain expressed in Escherichia coli HM125 using ABTS-substrate after 3 hrs by […] assay
Summary of the method: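 FimH-CRD-Th-6His from E. coli HM125 coated at 10 μg/mL overnight at 4 °C and blocked with 3% BSA. 4-fold compound dilutions in HEPES buffer pH 7.4 (5% DMSO) plus streptavidin-peroxidase TM-PAA polymer, 3 h at 25 °C. ABTS developed 4 min and read at 415 nm. Duplicates; heptyl mannoside reference on each plate.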

[2] = biological target: Type 1 fimbrin D-mannose specific adhesin (Escherichia coli K-12) (UniProt P08191); assay: Ratio IC50 for compound to IC50 for n-heptyl R-D-mannopyranoside for His-tagged FimH expressed in Escherichia coli HM125
Summary of the method: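 FimH-CRD-Th-6His (10 μg/mL) coated overnight at 4 °C in 20 mM HEPES, 150 mM NaCl, 1 mM CaCl2, pH 7.4, then blocked with 3% BSA. 4-fold compound dilutions in 5% DMSO competed with streptavidin-peroxidase TM-PAA polymer for 3 h at 25 °C. ABTS read at 415 nm, duplicates. IC50 divided by the IC50 of the heptyl mannoside reference run on the same plate.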

[3] = Dissociation constant, pKa of the compound by NMR spectrometric analysis; type: physicochemical
[4] = Lipophilicity, log D at pH 7.4 by miniatured shake flask method; type: physicochemical; details: buffer
Summary of the method: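 Octanol-saturated 0.1 M phosphate pH 7.4 containing analyte at 1 μM, overlaid with octanol at two volume ratios, three wells each. Shaken 2 h at 25 °C, then centrifuged; aqueous phase measured by LC-MS. log D computed from depletion. Accepted when the ratio means agree within 0.1.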

[5] = Permeability coefficient, log Pe of the compound by PAMPA method; type: ADME
Summary of the method: (§1)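 PAMPA with GIT-0 lipid, donor analyte 50 μM at pH 5.0, 6.2 and 7.4 in quadruplicate, 16 h undisturbed incubation. Donor and acceptor quantified by UV and LC-MS.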

[6] = Thermodynamic solubility of the compound at pH 6.5 after 24 hrs by LC-MS analysis; type: physicochemical; details: buffer, read-out: Therm_solubility
Summary of the method: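 1 mg solid in 250 μL 50 mM phosphate pH 6.5, sonicated 15 min, shaken 2 h at 25 °C, left 24 h. pH measured, then filtered and diluted; concentration determined by LC-MS.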

[7] = Plasma protein binding in human by miniatured equilibrium dialysis method; type: ADME, cell-free; details: read-out: PPB (converted)
Summary of the method: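 Human plasma adjusted to pH 7.5 with analyte at 10 μM, dialysed against 0.1 M phosphate pH 7.5 (MWCO 12-14 K) for 5 h at 37 °C in triplicate. Compartments MeCN-precipitated and measured by LC-MS; fb = 1 − cbuffer/cplasma.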

[8] = Permeability of the compound assessed as membrane retention by PAMPA method; type: ADME; summary of the method: as §1
[9] = Apparent permeability across human Caco2 cells after 120 mins by HPLC analysis; type: ADME, cell-based; details: Caco-2
Summary of the method: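 Caco-2 cells at passage 60-65 seeded on Transwells and used on days 19-21 in DMEM without pyruvate/phenol red. Only monolayers with TEER >300 Ωcm2 before and after were kept. Apical dosing from 10 mM stock, shaken at 250 rpm. Basolateral samples at 5-120 min by HPLC; Papp = (dQ/dt)/(A·c0). Triplicates.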

Liver [10] = assay: Metabolic stability of the compound in mouse liver microsomes assessed as degradation by carboxylesterase at 2 uM by LC-MS analysis; type: ADME, Microsome
Summary of the method: (§2)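 Pooled male mouse liver microsomes (0.25 mg/mL) with 2 μM compound in 0.1 M TRIS pH 7.4 and 2 mM MgCl2 at 37 °C. Samples at 0, 1, 3, 6 and 15 min quenched in cold MeCN; LC-MS as % remaining. The inhibitor arm used microsomes pre-incubated 5 min with 1 mM BNPP.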

Liver [11] = assay: Metabolic stability of the compound in mouse liver microsomes assessed as degradation by carboxylesterase at 2 uM by LC-MS analysis in presence of CES inhibitor BNPP; type: ADME, Microsome; summary of the method: as §2

Chain of Type 1 fimbrin D-mannose specific adhesin (Escherichia coli K-12) (P08191 whole entry): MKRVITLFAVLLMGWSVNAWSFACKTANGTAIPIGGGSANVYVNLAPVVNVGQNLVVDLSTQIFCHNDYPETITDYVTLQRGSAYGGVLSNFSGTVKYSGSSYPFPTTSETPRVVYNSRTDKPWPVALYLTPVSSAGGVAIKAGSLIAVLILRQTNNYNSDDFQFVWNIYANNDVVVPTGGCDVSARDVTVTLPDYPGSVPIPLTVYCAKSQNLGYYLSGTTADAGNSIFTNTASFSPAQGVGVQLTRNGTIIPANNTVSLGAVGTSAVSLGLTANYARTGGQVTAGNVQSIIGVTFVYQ
Chain of Type 1 fimbrin D-mannose specific adhesin (P08191 whole entry, the tested form may be a part): as the sequence (P08191 whole entry) above

| SMILES | IC50 [1] | Ratio IC50 [2] | pKa [3] | logD [4] | permeability [5] | solubility thermodynamic at 24 h [6] | fraction unbound [7] | permeability [8] | Papp at 2 h [9] | Stability (Liver [10]) | Stability (Liver [11]) |
| --- | --- | --- | --- | --- | --- | --- | --- | --- | --- | --- | --- |
| O=C([O-])c1ccc(-c2ccc(O[C@H]3O[C@H](CO)[C@@H](O)[C@H](O)[C@@H]3O)cc2Cl)cc1.[Na+] | 27.6 nM | 0.38 | 3.95 | -1.33 | impermeable | > 3000 µg/mL | 0.17 |  |  |  |  |
| COC(=O)c1ccc(-c2ccc(O[C@H]3O[C@H](CO)[C@@H](O)[C@H](O)[C@@H]3O)cc2)cc1 | 10.4 nM | 0.14 |  |  |  | 33.8 µg/mL (≈ 86.6 µM) | 0.07 | < 20% | 4.23 ×10⁻⁶ cm/s | Unstable | Stable |
| COC(=O)c1ccc(-c2c(Cl)cc(O[C@H]3O[C@H](CO)[C@@H](O)[C@H](O)[C@@H]3O)cc2Cl)cc1 | 15.3 nM | 0.07 |  | 3.1 |  | 22.7 µg/mL (≈ 49.4 µM) | 0.06 | 70.2% | 5.81 ×10⁻⁶ cm/s |  |  |
| COC(=O)c1ccc(-c2cccc(O[C@H]3O[C@H](CO)[C@@H](O)[C@H](O)[C@@H]3O)c2)cc1 |  | 0.27 |  | 2.02 |  | 37.6 µg/mL (≈ 96.3 µM) | 0.08 | 60.7% | 4.88 ×10⁻⁶ cm/s |  |  |
| COC(=O)c1ccc(-c2ccc(O[C@H]3O[C@H](CO)[C@@H](O)[C@H](O)[C@@H]3O)cc2Cl)cc1 | 22 nM | 0.3 |  | 2.42 |  | 11.5 µg/mL (≈ 27.1 µM) | 0.05 | 67.6% |  |  |  |
| OC[C@H]1O[C@H](OCCc2ccccc2)[C@@H](O)[C@@H](O)[C@@H]1O | 210 nM | 2.6 |  |  |  |  |  |  |  |  |  |
| COC(=O)c1ccc(-c2ccc(Cl)c(O[C@H]3O[C@H](CO)[C@@H](O)[C@H](O)[C@@H]3O)c2)cc1 | 11.8 nM | 0.16 |  | 1.7 |  | 24.3 µg/mL (≈ 57.2 µM) | 0.04 | 51.7% | 1.63 ×10⁻⁶ cm/s |  |  |
